Measured values published in ChEMBL document CHEMBL3232794, “Synthesis and evaluation of 2-anilinopyrimidines bearing 3-aminopropamides as potential epidermal growth factor receptor inhibitors” (Eur J Med Chem, 2014).
Calls of active or inactive are those of the source. The rule behind the calls is not given here.

Key:
[1] = target: Epidermal growth factor receptor (Homo sapiens, UniProt P00533)
[2] = target: Epidermal growth factor receptor (Homo sapiens, UniProt P00533, L858R); type: protein assay
[3] = target: Epidermal growth factor receptor (Homo sapiens, UniProt P00533, L858R/T790M); type: protein assay
[4] = system: NCI-H1975; assay: Antiproliferative activity against human NCI-H1975 cells harboring EGFR L858R/T790M mutant after 72 hrs by MTT assay; type: functional, cell-based; settings: NCI-H1975, 72 h
[5] = cells; type: functional, cell-based; settings: Homo sapiens, HCC827, 72 h
[6] = system: A-431; assay: cells; type: functional, cell-based; settings: Homo sapiens, A-431, 72 h
[7] = system: A549; assay: cells; type: functional, cell-based; settings: Homo sapiens, A549, 72 h
[8] = cells; type: functional, cell-based; settings: Homo sapiens, BEAS-2B, 72 h
[9] = cells; type: ADME, cell-based; settings: Homo sapiens, 16HBE14o-, 72 h
[10] = system: NCI-H1975; assay: Induction of NO production in human NCI-H1975 cells harboring EGFR L858R/T790M mutant at 100 uM incubated for 150 mins; type: functional, cell-based
Outline: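 H1975 or 16HBE cells (1 × 10⁶/well) exposed to 100 µM compound for 150 min, then harvested and lysed. Lysates mixed with Griess reagent for 10 min and absorbance read at 540 nm. Nitrite quantified against a […] standard curve, with diluent-treated cells as background.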

[11] = target: RAC-alpha serine/threonine-protein kinase (Homo sapiens) (UniProt P31749); assay: Inhibition of Akt phosphorylation in human H1975 cells harboring EGFR L858R/T790M mutant at 1 uM by Western blotting analysis; type: cell-based
Outline: (§1)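 Lysates (50 µg/lane) separated on 7.5% SDS-PAGE and blotted to nitrocellulose. Probed for total and phospho-EGFR (Tyr1068), Akt (Ser473) and ERK (Thr202/Tyr204) plus β-actin; HRP secondaries with ECL detection.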

[12] = Chemical stability of the compound in buffer solution assessed as compound remaining at 50 uM at pH 7.4 after 24 hrs by LC-UV analysis; type: physicochemical; settings: read-out: Stability
Outline: (§2)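 1 mM DMSO stocks diluted to 50 µM final (5% v/v DMSO) in prewarmed 0.01 M PBS pH 7.4 or 0.01 M borate buffer pH 9.0. Incubated at 37 °C for 24 h, mixed with equal volume acetonitrile, analysed by C18 RP-HPLC with UV detection at 281 nm; percent remaining, mean ± SD, n = 3.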

[13] = Chemical stability of the compound in buffer solution assessed as compound remaining at 50 uM at pH 9 after 24 hrs by LC-UV analysis; type: physicochemical
Outline: as §2

[14] = (§3) Stability of the compound in rat plasma assessed as compound remaining at 50 uM at pH 7.4 after 24 hrs by LC-UV analysis; type: ADME, cell-free; settings: pH 7.4, read-out: Stability
Outline: (§4)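 Rat plasma diluted to 50% (v/v) with 0.1 M PBS pH 7.4 and spiked with compound from a DMSO stock, then incubated 24 h at 37 °C. Two volumes acetonitrile added, centrifuged (4 °C, 14,000 g, 15 min), supernatant run on RP-HPLC with UV at 281 nm; percent remaining, n = 3.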

[15] = GSH reactivity assessed as compound remaining at 50 uM after 1 hr at pH 7.4 by LC-UV analysis; type: physicochemical; settings: read-out: Activity
Outline: (§5)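 Freshly prepared thiol (DTT, reduced GSH or L-cysteine; 2 mM) added to PBS pH 7.4 containing test compound, incubated 1 h at 37 °C. Remaining parent measured by HPLC-UV (C18, 281 nm); mean ± SD, n = 3.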

[16] = DTT reactivity assessed as compound remaining at 50 uM after 1 hr at pH 7.4 by LC-UV analysis; type: physicochemical; settings: read-out: Activity
Outline: as §5

[17] = L-cysteine reactivity assessed as compound remaining at 50 uM after 1 hr at pH 7.4 by LC-UV analysis; type: physicochemical; settings: read-out: Activity
Outline: as §5

[18] = system: NCI-H1975; assay: Antiproliferative activity against human NCI-H1975 cells harboring EGFR L858R/T790M mutant at 5 uM after 72 hrs by MTT assay in presence of 1 to 20 uM haemoglobin NO scavenger; type: functional, cell-based; settings: in the assay text read “24 hrs” for “72 hrs”
Outline: (§6)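 Cells pretreated 1 h with hemoglobin (0, 1, 5, 10 or 20 µM) as NO scavenger, then exposed to 5 µM test compound for 24 h; growth read by MTT assay.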

[19] = system: HCC827; assay: Antiproliferative activity against gefitinib-sensitive human HCC827 cells bearing EGFR del E746_A750 mutant at 5 uM after 72 hrs by MTT assay in presence of 1 to 20 uM haemoglobin NO scavenger; type: functional, cell-based; settings: in the assay text read “24 hrs” for “72 hrs”
Outline: as §6

[20] = system: Epidermal growth factor receptor (Homo sapiens), P00533 [L858R,T790M]; assay: Inhibition of EGFR phosphorylation in human H1975 cells harboring EGFR L858R/T790M mutant by Western blotting analysis; type: cell-based
Outline: as §1

[21] = system: Epidermal growth factor receptor (Homo sapiens), P00533 [L858R,T790M]; assay: Inhibition of EGFR phosphorylation in human H1975 cells harboring EGFR L858R/T790M mutant at 0.1 uM by Western blotting analysis; type: cell-based
Outline: as §1

[22] = system: Epidermal growth factor receptor (Homo sapiens), P00533 [L858R,T790M]; settings: H1975, at 1 µM
[23] = system: H1975; settings: Homo sapiens, at 1 µM
[24] = system: Plasma; assay: as §3; type: ADME, cell-free; settings: pH 7.4, 24 h, 50 µM, BLD = below limit of detection
Outline: as §4

Chain of Epidermal growth factor receptor (Homo sapiens, UniProt P00533, L858R/T790M) (P00533 25-1210 T790M/L858R limits assumed): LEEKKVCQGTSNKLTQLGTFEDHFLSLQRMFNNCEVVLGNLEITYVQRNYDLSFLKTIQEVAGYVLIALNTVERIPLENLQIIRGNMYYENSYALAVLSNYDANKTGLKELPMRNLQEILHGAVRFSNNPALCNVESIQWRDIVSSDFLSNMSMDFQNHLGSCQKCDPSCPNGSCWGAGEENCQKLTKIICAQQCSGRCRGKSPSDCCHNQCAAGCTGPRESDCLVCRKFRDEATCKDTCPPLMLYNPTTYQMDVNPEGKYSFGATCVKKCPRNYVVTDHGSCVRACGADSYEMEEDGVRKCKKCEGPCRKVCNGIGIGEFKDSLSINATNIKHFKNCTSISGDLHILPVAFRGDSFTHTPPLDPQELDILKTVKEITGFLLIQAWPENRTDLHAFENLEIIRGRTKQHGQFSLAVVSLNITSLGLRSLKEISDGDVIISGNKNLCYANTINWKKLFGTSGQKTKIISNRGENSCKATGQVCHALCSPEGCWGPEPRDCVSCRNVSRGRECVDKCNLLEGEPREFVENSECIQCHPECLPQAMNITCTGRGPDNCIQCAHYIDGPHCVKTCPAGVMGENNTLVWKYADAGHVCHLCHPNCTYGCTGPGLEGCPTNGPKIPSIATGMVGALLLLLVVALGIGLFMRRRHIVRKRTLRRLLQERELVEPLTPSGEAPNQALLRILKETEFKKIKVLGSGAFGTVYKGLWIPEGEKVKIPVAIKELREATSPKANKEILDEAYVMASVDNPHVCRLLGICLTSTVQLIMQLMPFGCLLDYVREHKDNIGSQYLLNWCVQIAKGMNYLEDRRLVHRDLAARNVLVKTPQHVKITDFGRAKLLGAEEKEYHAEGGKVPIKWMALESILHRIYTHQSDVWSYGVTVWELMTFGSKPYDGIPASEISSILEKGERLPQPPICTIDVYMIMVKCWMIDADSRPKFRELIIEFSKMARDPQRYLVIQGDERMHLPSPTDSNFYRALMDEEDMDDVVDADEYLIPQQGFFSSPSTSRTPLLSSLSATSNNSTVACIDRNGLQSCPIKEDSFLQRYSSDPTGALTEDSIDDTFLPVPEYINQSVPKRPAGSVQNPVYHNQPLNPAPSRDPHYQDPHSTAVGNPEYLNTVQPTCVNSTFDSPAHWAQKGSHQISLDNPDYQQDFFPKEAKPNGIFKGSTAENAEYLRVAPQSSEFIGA
Chain of Epidermal growth factor receptor (Homo sapiens, UniProt P00533) (P00533 whole entry): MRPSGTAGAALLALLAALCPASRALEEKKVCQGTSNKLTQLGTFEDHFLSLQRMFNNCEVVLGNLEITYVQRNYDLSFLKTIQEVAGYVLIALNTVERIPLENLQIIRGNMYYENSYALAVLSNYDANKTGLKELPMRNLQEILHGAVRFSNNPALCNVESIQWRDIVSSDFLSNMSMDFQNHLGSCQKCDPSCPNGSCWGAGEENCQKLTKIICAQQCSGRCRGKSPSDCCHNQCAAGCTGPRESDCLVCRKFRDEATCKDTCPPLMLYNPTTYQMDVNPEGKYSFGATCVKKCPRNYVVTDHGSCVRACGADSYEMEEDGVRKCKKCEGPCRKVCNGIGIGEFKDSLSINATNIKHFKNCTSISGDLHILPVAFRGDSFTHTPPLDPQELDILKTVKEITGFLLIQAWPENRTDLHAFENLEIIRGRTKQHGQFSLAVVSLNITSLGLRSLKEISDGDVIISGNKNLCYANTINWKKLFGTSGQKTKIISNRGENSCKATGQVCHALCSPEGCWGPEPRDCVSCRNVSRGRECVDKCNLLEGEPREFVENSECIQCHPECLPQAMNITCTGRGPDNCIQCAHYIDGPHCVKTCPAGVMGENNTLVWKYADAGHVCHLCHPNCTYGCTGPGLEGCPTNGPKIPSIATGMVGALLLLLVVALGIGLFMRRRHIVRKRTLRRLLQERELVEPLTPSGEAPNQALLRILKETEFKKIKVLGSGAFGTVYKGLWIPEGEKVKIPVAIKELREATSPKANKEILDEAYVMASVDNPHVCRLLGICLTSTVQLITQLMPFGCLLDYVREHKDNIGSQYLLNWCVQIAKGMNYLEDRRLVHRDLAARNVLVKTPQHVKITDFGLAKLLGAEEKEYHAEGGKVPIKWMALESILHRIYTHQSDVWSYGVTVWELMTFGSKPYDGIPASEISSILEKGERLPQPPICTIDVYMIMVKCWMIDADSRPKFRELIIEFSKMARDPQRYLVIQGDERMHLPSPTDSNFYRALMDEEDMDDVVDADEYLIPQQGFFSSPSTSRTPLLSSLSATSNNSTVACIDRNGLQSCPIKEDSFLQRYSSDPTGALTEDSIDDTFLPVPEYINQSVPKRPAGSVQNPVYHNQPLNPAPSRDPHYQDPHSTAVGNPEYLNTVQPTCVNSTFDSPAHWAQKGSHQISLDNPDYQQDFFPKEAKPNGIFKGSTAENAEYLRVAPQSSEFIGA
Chain of Epidermal growth factor receptor (Homo sapiens), P00533 [L858R,T790M] (P00533 whole entry T790M/L858R, looked up): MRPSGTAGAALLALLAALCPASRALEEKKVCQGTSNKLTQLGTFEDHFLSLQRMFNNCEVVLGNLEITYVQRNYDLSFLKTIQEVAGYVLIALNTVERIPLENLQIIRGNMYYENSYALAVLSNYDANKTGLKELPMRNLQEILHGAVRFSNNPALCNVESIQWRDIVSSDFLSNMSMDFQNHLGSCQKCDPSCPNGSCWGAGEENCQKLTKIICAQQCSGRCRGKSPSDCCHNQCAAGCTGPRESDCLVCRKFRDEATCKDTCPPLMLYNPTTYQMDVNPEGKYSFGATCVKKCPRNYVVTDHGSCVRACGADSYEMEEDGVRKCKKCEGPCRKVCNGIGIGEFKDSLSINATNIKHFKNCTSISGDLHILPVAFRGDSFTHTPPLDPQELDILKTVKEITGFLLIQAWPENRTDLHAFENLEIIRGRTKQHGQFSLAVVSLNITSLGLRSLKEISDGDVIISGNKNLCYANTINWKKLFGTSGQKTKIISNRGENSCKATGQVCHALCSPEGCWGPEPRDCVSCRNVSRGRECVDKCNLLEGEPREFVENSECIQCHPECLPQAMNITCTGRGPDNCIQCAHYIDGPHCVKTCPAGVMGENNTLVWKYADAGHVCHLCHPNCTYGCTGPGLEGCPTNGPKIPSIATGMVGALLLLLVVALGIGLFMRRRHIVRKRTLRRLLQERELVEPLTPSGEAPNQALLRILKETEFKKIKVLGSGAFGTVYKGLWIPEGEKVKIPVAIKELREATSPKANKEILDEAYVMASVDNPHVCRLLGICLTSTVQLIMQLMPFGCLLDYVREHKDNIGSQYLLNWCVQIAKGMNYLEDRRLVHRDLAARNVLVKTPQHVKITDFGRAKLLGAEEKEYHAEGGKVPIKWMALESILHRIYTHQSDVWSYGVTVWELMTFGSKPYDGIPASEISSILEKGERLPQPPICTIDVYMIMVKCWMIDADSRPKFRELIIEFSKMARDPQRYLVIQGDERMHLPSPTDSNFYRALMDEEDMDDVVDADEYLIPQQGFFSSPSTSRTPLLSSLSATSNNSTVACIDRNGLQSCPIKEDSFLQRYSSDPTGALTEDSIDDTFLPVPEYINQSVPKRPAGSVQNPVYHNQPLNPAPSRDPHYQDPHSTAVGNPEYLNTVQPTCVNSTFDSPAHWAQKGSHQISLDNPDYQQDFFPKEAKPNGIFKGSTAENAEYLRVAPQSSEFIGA
Chain of Epidermal growth factor receptor (Homo sapiens, UniProt P00533, L858R) (P00533 25-1210 L858R limits assumed): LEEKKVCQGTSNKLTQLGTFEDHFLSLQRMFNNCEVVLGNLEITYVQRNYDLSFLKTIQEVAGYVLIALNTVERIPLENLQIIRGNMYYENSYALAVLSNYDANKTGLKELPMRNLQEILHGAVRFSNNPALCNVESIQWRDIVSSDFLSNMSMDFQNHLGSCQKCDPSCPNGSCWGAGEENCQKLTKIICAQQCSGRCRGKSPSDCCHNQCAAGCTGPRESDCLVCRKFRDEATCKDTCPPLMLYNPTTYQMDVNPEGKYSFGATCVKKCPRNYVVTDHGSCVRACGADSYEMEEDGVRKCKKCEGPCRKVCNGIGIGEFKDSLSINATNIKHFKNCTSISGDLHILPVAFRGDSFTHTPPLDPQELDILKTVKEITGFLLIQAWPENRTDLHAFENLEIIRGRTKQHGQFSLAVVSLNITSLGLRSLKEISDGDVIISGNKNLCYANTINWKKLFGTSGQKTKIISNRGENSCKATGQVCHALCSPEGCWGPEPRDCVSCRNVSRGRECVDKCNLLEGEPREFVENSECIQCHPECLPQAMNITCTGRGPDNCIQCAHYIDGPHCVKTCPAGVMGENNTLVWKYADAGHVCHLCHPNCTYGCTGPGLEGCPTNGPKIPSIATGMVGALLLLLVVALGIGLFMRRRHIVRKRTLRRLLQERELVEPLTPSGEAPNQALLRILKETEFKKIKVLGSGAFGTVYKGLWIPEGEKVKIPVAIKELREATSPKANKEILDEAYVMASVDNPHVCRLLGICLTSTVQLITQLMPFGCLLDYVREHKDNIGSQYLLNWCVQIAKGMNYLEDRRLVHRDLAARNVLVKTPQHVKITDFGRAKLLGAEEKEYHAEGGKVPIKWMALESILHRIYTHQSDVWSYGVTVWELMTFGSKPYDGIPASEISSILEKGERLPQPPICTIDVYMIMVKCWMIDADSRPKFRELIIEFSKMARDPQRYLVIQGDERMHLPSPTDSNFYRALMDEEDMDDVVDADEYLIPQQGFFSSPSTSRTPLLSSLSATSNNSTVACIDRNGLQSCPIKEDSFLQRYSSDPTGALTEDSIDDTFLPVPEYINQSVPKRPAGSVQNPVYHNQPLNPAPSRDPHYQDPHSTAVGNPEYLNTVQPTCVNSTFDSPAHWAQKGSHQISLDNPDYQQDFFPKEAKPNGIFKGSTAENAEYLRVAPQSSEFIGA

Row | Structure (SMILES) | IC50 [1] | IC50 [2] | IC50 [3] | IC50 [4] | IC50 [5] | IC50 [6] | IC50 [7] | IC50 [8] | IC50 [9] | further results
1 | COc1cc(N2CCN(C)CC2)ccc1Nc1ncc(Cl)c(Oc2cccc(NC(=O)CCN3CCN(C)CC3)c2)n1 | 7440 nM | 10000 nM | 4710 nM | 1040 nM | 1500 nM | 548 nM | 1030 nM | 412 nM | 1750 nM | 
2 | COc1cc(N2CCN(C)CC2)ccc1Nc1ncc(Cl)c(Oc2cccc(NC(=O)CCN3CCCC3)c2)n1 | 525 nM | 427 nM | 88 nM | 268 nM | 210 nM | 804 nM | 1210 nM | 1890 nM | 1130 nM | 
3 | COc1cc2ncnc(Nc3ccc(F)c(Cl)c3)c2cc1OCCCN1CCOCC1 |  |  |  |  |  |  |  |  |  | Activity [10]: Active; inhibition [11]: inactive
4 | COc1cc(N2CCN(C)CC2)ccc1Nc1ncc(Cl)c(Oc2cccc(NC(=O)CCN3CCN(CCO)CC3)c2)n1 | 2390 nM | 5870 nM | 2420 nM | 931 nM | 799 nM | 632 nM | 2820 nM | 1660 nM | 2060 nM | remaining at 24 h, 50 µM [12]: 99.5%; remaining at 24 h, 50 µM ([13]; buffer solution, pH 9, read-out: Stability): 81.4%; remaining at 24 h, 50 µM [14]: 105%; remaining at 1 h, 50 µM [15]: 100%; remaining at 1 h, 50 µM [16]: 101%; remaining at 1 h, 50 µM [17]: 101%
5 | COc1cc(N2CCN(C)CC2)ccc1Nc1ncc(Cl)c(Oc2cccc(NC(=O)CCN3CCCCC3)c2)n1 | 10000 nM | 4530 nM | 2180 nM | 178 nM | 337 nM | 410 nM | 1120 nM | 365 nM | 970 nM | 
6 | CCOC(=O)N1CCN(CCC(=O)Nc2cccc(Oc3nc(Nc4ccc(N5CCN(C)CC5)cc4OC)ncc3Cl)c2)CC1 | 698 nM | 2380 nM | 537 nM | 1600 nM | 883 nM | 4530 nM | 5280 nM | 5780 nM | 3700 nM | 
7 | COc1cc(N2CCN(C)CC2)ccc1Nc1ncc(Cl)c(Oc2cccc(NC(=O)CCN3CCOCC3)c2)n1 | > 10000 nM | > 10000 nM | > 10000 nM | 1020 nM | 899 nM | 3910 nM | 2620 nM | 2270 nM | 3600 nM | 
8 | COc1cc(N2CCN(C)CC2)ccc1Nc1ncc(Cl)c(Oc2cccc(NC(=O)CCN3CCN(CCOc4no[n+]([O-])c4S(=O)(=O)c4ccccc4)CC3)c2)n1 | 201 nM | 262 nM | 263 nM | 108 nM | 130 nM | 4470 nM | 8250 nM | 3370 nM | 2880 nM | inhibition [18]: inactive; inhibition [19]: inactive; Activity [10]: Active; inhibition [20]: Dose-dependent effect; inhibition [21]: Active; inhibition [11]: Active; inhibition [22]: Active; inhibition [23]: Active
9 | COc1cc(N2CCN(C)CC2)ccc1Nc1ncc(Cl)c(Oc2cccc(NC(=O)CCN(C)C)c2)n1 | 638 nM | 804 nM | 184 nM | 156 nM | 266 nM | 545 nM | 923 nM | 615 nM | 1140 nM | 
10 | C=CC(=O)Nc1cccc(Oc2nc(Nc3ccc(N4CCN(C)CC4)cc3OC)ncc2Cl)c1 |  |  |  | 46 nM | 8 nM |  |  |  |  | remaining at 24 h, 50 µM [12]: 101%; Stability ([13]; buffer, pH 9, 24 h, 50 µM, BLD = below limit of detection): BLD; Stability [24]: BLD; remaining at 1 h, 50 µM [15]: 73.5%; remaining at 1 h, 50 µM [16]: 11.3%; remaining at 1 h, 50 µM [17]: 12.2%
11 | CCN(CC)CCC(=O)Nc1cccc(Oc2nc(Nc3ccc(N4CCN(C)CC4)cc3OC)ncc2Cl)c1 | 877 nM | 818 nM | 181 nM | 166 nM | 249 nM | 291 nM | 1000 nM | 433 nM | 620 nM | 
